In ChEMBL document CHEMBL1147939, “Synthesis and biological evaluation of new 3-substituted indole derivatives as potential anti-inflammatory and analgesic agents” (2007):

Tests used:
Format in all cases: functional
Mus musculus [1] = assay: Antiinflammatory activity in Swiss mouse assessed as inhibition of carrageenan-induced hind paw oedema at 70 mg/kg, po after 4 hrs relative to indomethacin
Method in brief: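 Carrageenan paw oedema in Swiss mice, six per group, 70 mg/kg orally in distilled water; 50 µL 1% carrageenan subplantar, paw measured at 0 and 4 h. Potency expressed as ratio of the compound's percentage change to that of the indomethacin group (35 mg/kg in 5% sodium bicarbonate).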

Mus musculus [2] = assay: Antiinflammatory activity in Swiss mouse assessed as inhibition of carrageenan-induced hind paw oedema at 70 mg/kg, po after 4 hrs
Method in brief: (§1)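 Swiss mice (20–30 g), six per group; oral dosing, test agents in distilled water, reference in 5% sodium bicarbonate, saline controls. Oedema induced by subplantar injection of 50 µL 1% carrageenan in saline into right hind paw. Paw size measured before and 4 h after carrageenan. % oedema inhibition calculated versus saline control group's % oedema formation. Mean ± SE; one-way ANOVA, Duncan's test.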

Mus musculus [3] = assay: Antinociceptive activity in Swiss mouse assessed as inhibition of acetic-acid induced writhing at 70 mg/kg, po after 30 mins by Koster test relative to indomethacin
Method in brief: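 Acetic acid writhing in Swiss mice, six per group: 70 mg/kg orally in distilled water, 0.6% acetic acid ip 60 min later, writhes counted over 30 min. Potency is the ratio of % change to that of the indomethacin group (35 mg/kg).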

Mus musculus [4] = assay: Effect on thermal pain in Swiss mouse at 70 mg/kg, po after 1 hr by hot plate test
Method in brief: (§2)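 Hot-plate at 52 °C, 60 s cut-off, Swiss mice, six per group. Latency to paw licking or jumping recorded before and 1 h after oral dosing (test agents in distilled water, reference in 5% sodium bicarbonate). % change from basal latency. Mean ± SE; one-way ANOVA, Duncan's test.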

Mus musculus [5] = assay: Effect on thermal pain in Swiss mouse at 70 mg/kg, po after 1 hr by hot plate test relative to indomethacin; design: unit not given here
Method in brief: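 Hot-plate at 52 °C (60 s cut-off), Swiss mice, six per group. Latency to licking or jumping measured before and 1 h after 70 mg/kg orally. Potency is the ratio of % change from basal to that of the indomethacin group (35 mg/kg).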

Mus musculus [6] = assay: Antinociceptive activity in Swiss mouse assessed as inhibition of acetic-acid induced writhing at 70 mg/kg, po after 30 mins by Koster test
Method in brief: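 Koster writhing test in Swiss mice (20–30 g), six per group. Oral dosing, test agents in distilled water, reference in 5% sodium bicarbonate. After 60 min, 0.6% acetic acid given ip (0.2 mL/mouse). Writhes counted over 30 min. % change versus saline control group. Mean ± SE; one-way ANOVA, Duncan's test.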

Mus musculus [7] = assay: Effect on thermal pain in Swiss mouse at 35 mg/kg, po after 1 hr by hot plate test; method in brief: as §2
Mus musculus [8] = assay: Antinociceptive activity in Swiss mouse assessed as inhibition of acetic-acid induced writhing at 35 mg/kg, […] by Koster test; design: scale not given: the % may be the effect or the level left; conditions: route oral
Mus musculus [9] = assay: Antiinflammatory activity in Swiss mouse assessed as inhibition of carrageenan-induced hind paw oedema at 35 mg/kg, po after 4 hrs; method in brief: as §1

SMILES	Activity (Mus musculus [1])	inhibition in vivo at 70 mg/kg (Mus musculus [2])	Activity (Mus musculus [3])	Activity (Mus musculus [4])	Activity (Mus musculus [5])	percent change in writhing count versus control (Mus musculus [6])	Activity (Mus musculus [7])	Activity (Mus musculus [8])	inhibition in vivo at 35 mg/kg (Mus musculus [9])
CC(=O)C1=NN(c2ccccc2)/C(=C(\C#N)C(=O)c2c[nH]c3ccccc23)S1	0.6 ratio (fold of indomethacin)	-21.9%	0.88 ratio to indomethacin	2.4%	0.1	-71.6%	–	–	–
N#C/C(=N\Nc1cc(-c2ccccc2)n[nH]1)C(=O)c1c[nH]c2ccccc12	0.4 ratio (fold of indomethacin)	-13.1%	0.77 ratio to indomethacin	28.3%	1.3	-62.5%	–	–	–
N#C/C(=N\Nc1nc2ccccc2[nH]1)C(=O)c1c[nH]c2ccccc12	0.9 ratio (fold of indomethacin)	-25.5%	0.78 ratio to indomethacin	8.6%	0.4	-63.2%	–	–	–
N#C/C(C(=O)c1c[nH]c2ccccc12)=C(\S)Nc1ccccc1	0.9 ratio (fold of indomethacin)	-28%	0.79 ratio to indomethacin	24.2%	1.1	-64.1%	–	–	–
N#C/C(C(=O)c1c[nH]c2ccccc12)=C1/SCC(=O)N1c1ccccc1	0.3 ratio (fold of indomethacin)	-7.7%	0.75 ratio to indomethacin	76.5%	3.4	-60.9%	–	–	–
CCOC(=O)C1=NN(c2ccccc2)/C(=C(\C#N)C(=O)c2c[nH]c3ccccc23)S1	0.2 ratio (fold of indomethacin)	-5.5%	0.76 ratio to indomethacin	9.6%	0.4	-61.7%	–	–	–
CCOC(=O)C1=NN(c2ccc(C)cc2)/C(=C(\C#N)C(=O)c2c[nH]c3ccccc23)S1	0.4 ratio (fold of indomethacin)	-11.5%	0.96 ratio to indomethacin	11.4%	0.5	-77.5%	–	–	–
CCOC(=O)C1=NN(c2ccc(Cl)cc2)/C(=C(\C#N)C(=O)c2c[nH]c3ccccc23)S1	0.6 ratio (fold of indomethacin)	-19.1%	0.9 ratio to indomethacin	9.9%	0.4	-76%	–	–	–
CC(=O)c1sc(Nc2ccccc2)c(C#N)c1-c1c[nH]c2ccccc12	1.5 ratio (fold of indomethacin)	-44.4%	0.85 ratio to indomethacin	11.2%	0.5	-68.6%	–	–	–
CC(=O)C1=NN(c2ccc(C)cc2)/C(=C(\C#N)C(=O)c2c[nH]c3ccccc23)S1	1.1 ratio (fold of indomethacin)	-32.7%	0.7 ratio to indomethacin	21%	0.9	-57.8%	–	–	–
CC(=O)C1=NN(c2ccc(Cl)cc2)/C(=C(\C#N)C(=O)c2c[nH]c3ccccc23)S1	0.5 ratio (fold of indomethacin)	-15%	0.57 ratio to indomethacin	69.6%	3.1	-45.7%	–	–	–
N#C/C(C(=O)c1c[nH]c2ccccc12)=C1/SC(c2ccccc2)=NN1c1ccccc1	0.9 ratio (fold of indomethacin)	-31%	0.4 ratio to indomethacin	27.3%	1.2	-35.3%	–	–	–
COc1ccc2c(c1)c(CC(=O)O)c(C)n2C(=O)c1ccc(Cl)cc1 [INDOMETHACIN]	–	–	–	–	–	–	22.6%	-80.7%	-29.9%
